# Experimental data from ChEMBL document CHEMBL5036324 (J Med Chem, 2021).
# The source made the active and inactive calls. No cut-off for these calls is given here.
# Legend:
# [1] = target: T1, TLR7 and TLR8 (Homo sapiens) (UniProt Q9NYK1+Q9NR97); test: Agonist activity at human TLR7/8 expressed in human PBMC cells assessed as induction of IL-6 production by measuring concentration required to induce maximal response incubated for 12 hrs by multiplexed immunoassay; type: cell-based; details: filed as agonist
# In short: (§1)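 Healthy-volunteer PBMCs from a single donor were isolated by Ficoll−Hypaque gradient and plated at 2.0 × 10⁶ cells/mL. They were stimulated for 12 h with escalating compound concentrations. Supernatants were assayed in duplicate on a 41-analyte magnetic bead cytokine/chemokine panel read by Luminex. EC_max is the concentration giving maximal cytokine induction.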
# CT26 [2] = test: Antitumor immunity against mouse CT26 cells implanted in BALB/c mouse assessed as increase in Teff/Treg ratio at 25 ug, ip administered once a week with anti-PD-1 antibody for 23 days by flow cytometry analysis; type: functional, organism-based; details: dose 25.0 µg, time 23.0 day
# In short: (§2)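 CT26-bearing BALB/c mice (n = 5) were treated ip once weekly with agonist, alone or with anti-PD-1 (200 μg, twice weekly). Tumours were harvested 23 days after implantation, enzymatically and mechanically dissociated into single cells, and stained for surface markers plus intracellular FoxP3 after fixation/permeabilisation. Cells were gated within CD45⁺ for CD11c⁺ DCs, CD11b⁺F4/80⁺MHCII⁺ (M1), CD206⁺ (M2), CD3/CD4/CD8, and CD4⁺CD25⁺FoxP3⁺ Treg, then analysed by flow cytometry.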
# CT26 [3] = test: Antitumor immunity against mouse CT26 cells implanted in BALB/c mouse assessed as increase in Teff/Treg ratio at 25 ug, ip administered once a week for 23 days by flow cytometry analysis; type: functional, organism-based; details: dose 25.0 µg, time 23.0 day; in short: as §2
# [4] = Toxicity in BALB/c mouse implanted with mouse CT26 cells assessed as decrease in body weight at 25 ug, ip administered once a week for 23 days; type: organism-based; details: in vivo, 552 h, dose 25 µg, time 23 day
# In short: (§3)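 CT26 subcutaneous tumor-bearing BALB/c mice (n = 5) were treated from 100 mm³ tumor volume. TLR7/8 agonist was given ip once weekly, alone or with anti-PD-1 antibody (200 μg ip, twice weekly). Body weight was tracked over the treatment period and reported as mean ± SEM.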
# [5] = target: T1, TLR7 and TLR8 (Homo sapiens); test: Agonist activity at human TLR7/8 expressed in human PBMC cells assessed as induction of MIP-1alpha production by measuring concentration required to induce maximal response incubated for 12 hrs by multiplexed immunoassay; type: cell-based; details: filed as agonist; in short: as §1
# [6] = Acute toxicity in BALB/c mouse assessed as mild diarrhea at 15 to 80 mg/kg, ip administered as single dose measured after 24 hrs; type: organism-based; details: in vivo, dose 15-80 mg/kg
# CT26 [7] = test: Antitumor immunity against mouse CT26 cells implanted in BALB/c mouse assessed as increase in infiltration of CD8+ T cytotoxic lymphocytes at 25 ug, ip administered once a week for 23 days by flow cytometry analysis; type: functional, organism-based; details: dose 25.0 µg, time 23.0 day; in short: as §2
# CT26 [8] = test: Antitumor immunity against mouse CT26 cells implanted in BALB/c mouse assessed as increase in infiltration of CD4+ TH1 cells at 25 ug, ip administered once a week for 23 days by flow cytometry analysis; type: functional, organism-based; details: dose 25.0 µg, time 23.0 day; in short: as §2
# [9] = Toxicity in BALB/c mouse implanted with mouse CT26 cells assessed as decrease in body weight at 25 ug, ip administered once a week in presence of anti-PD-1 antibodies for 23 days; type: organism-based; details: in vivo, 552 h, dose 25 µg, time 23 day; in short: as §3
# [10] = target: T1, TLR7 and TLR8 (Homo sapiens); test: Agonist activity at human TLR7/8 expressed in human PBMC cells assessed as induction of IL-1beta production by measuring concentration required to induce maximal response incubated for 12 hrs by multiplexed immunoassay; type: cell-based; details: filed as agonist; in short: as §1
# [11] = target: T1, TLR7 and TLR8 (Homo sapiens); test: Agonist activity at human TLR7/8 expressed in human PBMC cells assessed as induction of IP-10 production by measuring concentration required to induce maximal response incubated for 12 hrs by multiplexed immunoassay; type: cell-based; details: filed as agonist; in short: as §1
# CT26 [12] = test: Antitumor activity against mouse CT26 cells implanted in BALB/c mouse assessed as tumor growth delay at 25 ug, ip administered once per week and measured every 3 days for 23 days; type: functional, organism-based; details: dose 25.0 µg, time 23.0 day
# In short: (§4)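 Subcutaneous CT26 tumours were grown in BALB/c mice, with cells cultured in DMEM/10% FBS. At a mean tumour size of 100 mm³, mice were randomised (n = 5/group). Agonist was given ip once weekly; anti-PD-1 or IgG isotype was given ip at 200 μg twice weekly. Tumour volume (V = 1/2ab²) was measured every 3 days. Mice were euthanised at 2000 mm³.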
# [13] = Acute toxicity in BALB/c mouse assessed as maximum tolerated dose; details: in vivo
# [14] = target: T1, TLR7 and TLR8 (Homo sapiens); test: Agonist activity at human TLR7/8 expressed in human PBMC cells assessed as induction of IL-12p40 production by measuring concentration required to induce maximal response incubated for 12 hrs by multiplexed immunoassay; type: cell-based; details: filed as agonist; in short: as §1
# [15] = target: T1, TLR7 and TLR8 (Homo sapiens); test: Agonist activity at human TLR7/8 expressed in human PBMC cells assessed as induction of TNFalpha production by measuring concentration required to induce maximal response incubated for 12 hrs by multiplexed immunoassay; type: cell-based; details: filed as agonist; in short: as §1
# CT26 [16] = test: Antitumor activity against mouse CT26 cells implanted in BALB/c mouse assessed as reduction in tumor volume at 25 ug, ip administered once a week in presence of anti-PD-1 antibodies and measured every 3 days for 23 days; type: functional, organism-based; details: dose 25.0 µg, time 23.0 day; in short: as §4
# [17] = target: T1, TLR7 and TLR8 (Homo sapiens); test: Agonist activity at human TLR7/8 expressed in human PBMC cells assessed as induction of IL-10 production by measuring concentration required to induce maximal response incubated for 12 hrs by multiplexed immunoassay; type: cell-based; details: filed as agonist; in short: as §1
# [18] = target: T1, TLR7 and TLR8 (Homo sapiens); test: Agonist activity at human TLR7/8 expressed in human PBMC cells assessed as induction of MCP-1 production by measuring concentration required to induce maximal response incubated for 12 hrs by multiplexed immunoassay; type: cell-based; details: filed as agonist; in short: as §1
# CT26 [19] = test: Antitumor immunity against mouse CT26 cells implanted in BALB/c mouse assessed as increase in infiltration of CD4+ TH1 cells at 25 ug, ip administered once a week with anti-PD-1 antibody for 23 days by flow cytometry analysis; type: functional, organism-based; details: dose 25.0 µg, time 23.0 day; in short: as §2
# [20] = Acute toxicity in BALB/c mouse assessed as decrease in locomotor activity at 15 to 80 mg/kg, ip administered as single dose measured after 24 hrs; type: organism-based; details: in vivo, dose 15-80 mg/kg
# [21] = target: T1, TLR7 and TLR8 (Homo sapiens); test: Agonist activity at human TLR7/8 expressed in human PBMC cells assessed as induction of INF-gamma production by measuring concentration required to induce maximal response incubated for 12 hrs by multiplexed immunoassay; type: cell-based; details: filed as agonist; in short: as §1
# [22] = Acute toxicity in BALB/c mouse assessed as decrease in locomotor activity at 15 to 80 mg/kg, ip administered as single dose; type: organism-based; details: in vivo, dose 15-80 mg/kg
# [23] = target: T1, TLR7 and TLR8 (Homo sapiens); test: Agonist activity at human TLR7/8 expressed in human PBMC cells assessed as induction of G-CSF production by measuring concentration required to induce maximal response incubated for 12 hrs by multiplexed immunoassay; type: cell-based; details: filed as agonist; in short: as §1
# CT26 [24] = test: Antitumor immunity against mouse CT26 cells implanted in BALB/c mouse assessed as increase in infiltration of CD8+ T cytotoxic lymphocytes at 25 ug, ip administered once a week with anti-PD-1 antibody for 23 days by flow cytometry analysis; type: functional, organism-based; details: dose 25.0 µg, time 23.0 day; in short: as §2
# [25] = target: T1, TLR7 and TLR8 (Homo sapiens); test: Agonist activity at human TLR7/8 expressed in human PBMC cells assessed as induction of IL-8 production by measuring concentration required to induce maximal response incubated for 12 hrs by multiplexed immunoassay; type: cell-based; details: filed as agonist; in short: as §1
# [26] = Acute toxicity in BALB/c mouse assessed as white discharge from eyes at 15 to 80 mg/kg, ip administered as single dose measured after 24 hrs; type: organism-based; details: in vivo, dose 15-80 mg/kg
# [27] = Acute toxicity in BALB/c mouse assessed as mortality at 120 mg/kg, ip administered as single dose; type: organism-based; details: in vivo
# [28] = target: T1, TLR7 and TLR8 (Homo sapiens); test: Agonist activity at human TLR7/8 expressed in human PBMC cells assessed as induction of VEGF secretion incubated for 12 hrs by multiplexed immunoassay; type: cell-based; details: filed as agonist; in short: as §1
# [29] = Acute toxicity in BALB/c mouse assessed as mild diarrhea at 15 to 80 mg/kg, ip administered as single dose; type: organism-based; details: in vivo, dose 15-80 mg/kg
# [30] = Acute toxicity in BALB/c mouse assessed as body weight loss at 60 mg/kg, ip administered as single dose relative to control; type: organism-based; details: in vivo
# [31] = Acute toxicity in BALB/c mouse assessed as white discharge from eyes at 15 to 80 mg/kg, ip administered as single dose; type: organism-based; details: in vivo, dose 15-80 mg/kg
# [32] = Acute toxicity in BALB/c mouse assessed as body weight regain at 60 mg/kg, ip administered as single dose measured after 3 days; type: organism-based; details: in vivo, 72 h, time 3 day
# [33] = Subacute toxicity in BALB/c mouse assessed as splenomegaly at 15 mg/kg, ip administered as single dose; type: organism-based; details: in vivo
# In short: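 Subacute toxicity study in BALB/c mice given ip TLR7/8 agonist. Spleens from treated and control groups were weighed and photographed. Body weight was recorded every day.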
# [34] = Subacute toxicity in BALB/c mouse assessed as body weight loss at 1.12 g, ip administered as single dose; type: organism-based; details: in vivo
# In short: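 Subacute study in BALB/c mice, with treated and control groups. Body weight was recorded every day. Spleens were weighed and photographed, and tissues were examined by H&E staining.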
structure (smiles),measurement,setting,value
CCOCc1nc2c(N)nc3ccccc3c2n1CC(C)(C)O [RESIQUIMOD],ECmax,[1],2 µg/mL
same,Activity,CT26 [2],Active
same,Activity,CT26 [3],Active
same,Activity,[4],Non-Toxic
same,ECmax,[5],2 µg/mL
same,Activity,[6],Non-Toxic
same,Activity,CT26 [7],Active
same,Activity,CT26 [8],Active
same,Activity,[9],Non-Toxic
same,ECmax,[10],2 µg/mL
same,ECmax,[11],2 µg/mL
same,Activity,CT26 [12],Active
same,MTD,[13],80 mg/kg
same,ECmax,[14],2 µg/mL
same,ECmax,[15],2 µg/mL
same,Activity,CT26 [16],Active
same,ECmax,[17],2 µg/mL
same,ECmax,[18],2 µg/mL
same,Activity,CT26 [19],Active
same,Activity,[20],Non-Toxic
same,ECmax,[21],2 µg/mL
same,Activity,[22],Toxic
same,ECmax,[23],2 µg/mL
same,Activity,CT26 [24],Active
same,ECmax,[25],2 µg/mL
same,Activity,[26],Non-Toxic
same,Activity,[27],Toxic
same,Activity,[28],Active
same,Activity,[29],Toxic
same,Activity,[30],8.7%
same,Activity,[31],Toxic
same,Activity,[32],Non-Toxic
same,Activity,[33],Toxic
same,Activity,[34],Toxic
